CFTR F508del cor – CFTR F508del correction in bronchial cells. CFBE cells, YFP halide quenching; stimulated with forskolin plus potentiator P3; % fluorescence drop versus neutral controls. activity (quench increase), % at 7.58 µM. 350,000 compounds, 0.36% hits;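 active means mean added fluorescence quench of at least 8% versus neutral control, with both replicates also reaching 8%; inconclusive means only one of the mean or replicate conditions met; inactive means mean below 8% and not both replicates reaching 8%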;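 further: cells transiently co-express mutant CFTR-F508del with the halide-sensitive YFP; corrector assay measuring rescue of mutant channel to the surface after 24 h compound exposure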
FN deposit inh – fibronectin deposition inhibition; inhibition, % at 12.6 µM; 350,000 compounds, 0.086% hits; AH1F fibroblasts, Alexa488-fibronectin deposition fluorescence, overnight; AID 743247;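 active means mean inhibition across replicates of 30% or more, regardless of how many single replicates reach that level; inconclusive means mean under 30% yet at least half of replicates reach 30%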;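 further: positive control wells lacked labelled fibronectin entirely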
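Assay system: AH1F fibroblasts / Quantity: 10000 cells per well / Medium: DMEM plus 2% serum, read in PBS / Reagent: labelled fibronectin 24 nM / Dosing: single dose, pinned / Times: 1 h cell attachment, overnight exposure to compound and label / Signal: fluorescence, ex 485 nm, em 525 nm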
PAX8 reporter – inhibitors of PAX8 transcriptional activity in RMG-I cells | RMG-I TPO-luciferase reporter, SteadyGlo, 24 h | inhibition, % at 12.6 µM | 360,000 compounds, 1.2% hits | AID 652154;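 active means mean replicate inhibition at least 60% with every replicate also reaching 60%; inconclusive means only one of the two criteria is met; inactive means mean below 60% and not all replicates reaching 60%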;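 further: luciferase light reporting Pax8 driven TPO promoter activity; plate controls were median of neutral control wells for no effect and mitoxantrone controls for full effect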
EWS-Fli inh – inhibitors of EWS/Fli oncoprotein transcriptional activity. A673 NR0B1-luciferase reporter, viability-normalised. inhibition, % at 12.6 µM. 350,000 compounds, 0.67% hits. AID 651661;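 active means mean inhibition of at least 50% after viability correction, with every replicate also passing that limit; inconclusive means mean reaches 50% but only one of two replicates passes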;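 further: firefly luciferase signal divided by Alamar Blue viability fluorescence both relative to DMSO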
Env fusion inh – blocks HIV Env-driven cell-cell fusion; HeLa-JRFL Env/CEM21 cell fusion, luciferase; inhibition, % at 12.3 µM; 360,000 compounds, 1.1% hits;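 active means mean replicate inhibition score of at least 50 and every replicate individually at or above 50; inconclusive means only one of the two criteria met; inactive means mean below 50 and not all replicates reaching 50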;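 further: 0% = plate neutral controls and 100% = maraviroc near 300 nM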
PGC1a acetyl inh – lowers PGC1a acetylation signal in U2OS cells; 350,000 compounds, 0.17% hits; AlphaScreen anti-acetyl-lysine; with virally co-expressed GCN5 acetyltransferase; inhibition, % at 15.6 µM;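 active means every replicate shows inhibition of at least 40%; inconclusive means mean inhibition at least 40% but some replicate below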;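 further: 0% = neutral control wells and 100% = positive control wells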
* = called active by the depositor; u = inconclusive; x = no result shown; ! = not active in a repeat; [ ] = remark or other dose. A selection: hits, their analogues and other compounds. The true share with any hit is near 2.3%.

SMILES	CFTR F508del cor	FN deposit inh	PAX8 reporter	EWS-Fli inh	Env fusion inh	PGC1a acetyl inh
CC1(C)Cc2ccccc2-c2nnc(SCC(=O)N3CCN(c4ccccc4)CC3)n21	x	0	x	x	83*	12
C[C@H]1CCCCO[C@H](CN(C)C(=O)C2CCCCC2)[C@@H](C)CN([C@@H](C)CO)C(=O)c2cc(NS(=O)(=O)c3ccc(Cl)cc3)ccc2O1	2	-15	86*	54*	-19[16.7 µM]	-1
COc1ccccc1C#Cc1ccc2c(c1)O[C@@H](CN(C)Cc1cncnc1)[C@H](C)CN([C@H](C)CO)S2(=O)=O	1	x	86*	18	7[16.7 µM]	12
N#C/C(=C\c1ccccn1)c1nc2ccccc2s1	41*	-9	6	-42	-12	3
CC(=O)OCC(=O)Nc1ccc([N+](=O)[O-])cc1Cl	2	x	1	-8	-8	x
Cc1noc(C)c1COc1cccc(C(=O)NCCc2c[nH]c3ccccc23)c1	4	15	13	55*	-18	4
CCc1cccc(N=c2c([N+](=O)[O-])nn(-c3ccc4c(c3)OCCO4)n2O)c1	0	-1	101*	-11	38	x
Cc1ccc(S(=O)(=O)N2CCN(C(=O)CN(Cc3ccco3)Cc3cccs3)CC2)cc1	29*	-6	9	5	x	21
Cn1c(CCN2CCN(c3ccccn3)CC2)nc2cc(NS(=O)(=O)c3ccccc3)ccc21	-2	1	72*	x	7	15
Cc1ccc(CN2CC(N3CCCC3)CS2(=O)=O)cc1 (stereo unspecified)	-3	-2	-9	-6	60*	8
O=C(CNC(c1ccccc1)c1ccccc1)Nc1ccccc1F	1	-6	15	6	8	11
O=C(N[C@H]1CC[C@@H](CCn2cc(-c3ccccc3)nn2)O[C@@H]1CO)c1cnccn1	-1	-2	8	6	1[16.7 µM]	1
C[C@H](CO)N1C[C@H](C)[C@H](CN(C)C)OCCCC[C@H](C)Oc2ccc(NS(=O)(=O)c3ccc(F)cc3)cc2C1=O	0	-1	2	-1	1[16.7 µM]	3
Cc1ccc(-n2c(C)c([N+](=O)[O-])c3ccc(O)c(CN(C)C)c32)cc1	x	5	-10	x	62*	-6
COc1ccc(/C=C2\COc3ccccc3C2=O)c(OC)c1	3	9	-34	-88	6	x
O=C(Cc1ccccc1)Nc1ncnc2c1C(c1ccccc1)c1c(ccc3ccccc13)O2 (stereo unspecified)	-5	-5	u	17	68*	x
CO[C@@H]1CN(C)C(=O)c2cc(NC(=O)C3CCOCC3)ccc2OC[C@@H](C)N(S(=O)(=O)c2ccc(Cl)cc2)C[C@H]1C	3	x	x	0	10[16.7 µM]	-10
COc1ccc(S(=O)(=O)N(C)C[C@@H]2Oc3cc(Br)ccc3S(=O)(=O)N([C@H](C)CO)C[C@@H]2C)cc1	0	-5	0	7	57*!	-16
O=C(Nc1ccc(Cl)c(Cl)c1)N[C@@H]1CC[C@@H](CCn2cc(C3CCCCC3)nn2)O[C@H]1CO	-1	1	-2	-3	-5[16.7 µM]	6
C[C@H](CO)N1C[C@H](C)[C@H](CN(C)C(=O)C2CCC2)Oc2cc(-c3ccc(F)cc3)ccc2S1(=O)=O	-5	x	x	7	9[16.7 µM]	-6
COc1ccc2c3c([nH]c2c1)[C@@H](CO)N(C(=O)c1cnccn1)CC31CN(C(=O)c2cnccn2)C1	-3	x	x	8	x	10
Cc1ccc(S(=O)(=O)Nc2ccc3c(c2)C(=O)N([C@@H](C)CO)C[C@@H](C)[C@@H](CN(C)S(=O)(=O)c2ccc(F)cc2)OCCCC[C@@H](C)O3)cc1	3	x	68*	-8	-22[16.7 µM]	0
CCN1C(=O)CS/C1=N\S(=O)(=O)c1ccc(Cl)cc1	-2	3	5	-6	1	11
Cc1ccc(S(=O)(=O)N(C)C[C@@H]2OCCCC[C@H](C)Oc3ccc(NS(=O)(=O)c4ccc(F)cc4)cc3C(=O)N([C@@H](C)CO)C[C@@H]2C)cc1	-2	-1	58	-2	9[16.7 µM]	-9

Source: PubChem BioAssay (Broad Institute)
